Experimental data reported in ChEMBL document CHEMBL5113474, “Triazole-substituted phenylboronic acids as tunable lead inhibitors of KPC-2 antibiotic resistance” (Eur J Med Chem, 2022).
Values after ≈ are worked out from the molar mass of the structure shown.

What was measured:
[1] = tested on: Escherichia coli; assay: microbe, parasite or virus in culture; format: functional; conditions: BL21 (DE3), dose 5 µg/ml, time 16-20 hrs
[2] = Inhibition of bacterial beta-lactamase KPC-2 expressed in Escherichia coli BL21 (DE3) using nitrocefin as substrate assessed as inhibition constant by Cheng-Prusoff equation analysis; design: species or system Bacteria
[3] = tested on: Bacteria; assay: Inhibition of bacterial beta-lactamase KPC-2 expressed in Escherichia coli BL21 (DE3) using nitrocefin as substrate at 1 uM by spectrophotometric analysis relative to control
How it was run: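 Purified recombinant KPC-2 tested against the chromogenic β-lactam nitrocefin at 1 µM inhibitor. Hydrolysis was followed as the rise in absorbance at 482 nm (ε482 = 17,400 M-1 cm-1). Activity is expressed as percent inhibition relative to an uninhibited control.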

[4] = tested on: Escherichia coli; format: functional, BL21 (DE3); conditions: time 16-18 hrs
[5] = tested on: Escherichia coli; assay: Antibacterial activity against Escherichia coli NCTC10418; format: functional
[6] = tested on: Escherichia coli; assay: microbe, parasite or virus in culture; format: functional; conditions: BL21 (DE3), dose 50 µg/ml, time 16-20 hrs
[7] = physchem; conditions: 0.1 M phosphate buffer, pH 4.3
[8] = tested on: Escherichia coli; assay: microbe, parasite or virus in culture; format: functional; conditions: BL21 (DE3), dose 5 µg/ml, time 16-20 hrs; remark: listed apart in the source
[9] = tested on: Escherichia coli; assay: microbe, parasite or virus in culture; format: functional; conditions: BL21 (DE3), dose 50 µg/ml, time 16-20 hrs; remark: listed apart in the source
[10] = Cytotoxicity against HEK293 cells assessed as cell viability at 5 to 50 ug/ml incubated for 24 hrs by MTT assay relative to control; conditions: human, at 5 to 50 µg/mL
[11] = Cytotoxicity against HEK293 cells assessed as cell viability at 5 to 50 ug/ml incubated for 24 hrs in presence of cefotaxime by MTT assay relative to control; conditions: human, at 5 to 50 µg/mL
[12] = Inhibition of class C […]beta-lactamase AmpC (unknown origin); design: species or system Bacteria
[13] = tested on: Escherichia coli; assay: Potentiation of cefotaxime induced antibacterial activity against Escherichia coli expressing CMY-4/TEM-1 assessed as cefotaxime MIC at 5 ug/ml incubated for 16 to 20 hrs by microdilution method; format: functional; conditions: dose 5 µg/ml, time 16-20 hrs
How it was run: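 Cefotaxime MIC re-measured with the boronic acid inhibitor held at a fixed 5 μg/mL, lowered from an earlier 50 μg/ml fixed-dose combination; MICs interpreted against CLSI susceptibility categories.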

Row | Compound | Ki [2] | inhibition [3] | inhibition zone (IZ) [4] | viability at 24 h [10] | viability at 24 h [11] | further results
1 | [N-]=[N+]=Nc1ccc(F)c(B(O)O)c1 | 570 nM | 37% | 25.3 mm |  |  | MIC [1]: 1 µg/mL (≈ 5.53 µM); MIC [5]: > 64 µg/mL; MIC [6]: 0.5 µg/mL (≈ 2.76 µM); pKa at 100 µM [7]: 6.87; MIC [8]: 1 µg/mL (≈ 5.53 µM); MIC [9]: 0.25 µg/mL (≈ 1.38 µM)
2 | O=C(Nc1cccc(B(O)O)c1)c1cccs1 | 2900 nM | 2% | 26 mm | > 80% | > 80% | 
3 | OB(O)c1cccc(Cn2cc(-c3cccnc3)nn2)c1 | 480 nM | 54% | 25.9 mm | > 80% | > 80% | 
4 | [N-]=[N+]=Nc1cc(B(O)O)c(F)cc1F | 7800 nM | 0% | 23.4 mm | > 80% | > 80% | MIC [1]: ≤ 0.06 µg/mL; MIC [5]: > 64 µg/mL; MIC [6]: 16 µg/mL (≈ 80.4 µM); pKa at 100 µM [7]: 6.27; MIC [8]: 8 µg/mL (≈ 40.2 µM); MIC [9]: 0.12 µg/mL (≈ 0.603 µM)
5 | OB(O)c1cccc(Cn2cc(C3CC3)nn2)c1 | 515 nM | 30% | 30.9 mm |  |  | 
6 | OB(O)c1cccc(Cn2cc(-c3ccccc3)nn2)c1 | 166 nM | 69% | 29.6 mm | > 80% | > 80% | 
7 | COc1ccc(-c2cn(Cc3cccc(B(O)O)c3)nn2)cc1 | 860 nM | 7% | 25.6 mm | > 80% | > 80% | 
8 | Nc1cc(F)c(F)c(B(O)O)c1 |  |  | 25.5 mm |  |  | 
9 | NCc1ccc(F)c(B(O)O)c1 |  |  | 19.9 mm |  |  | 
10 | [N-]=[N+]=Nc1cc(F)c(F)c(B(O)O)c1 | 27200 nM |  | 16.8 mm |  |  | pKa at 100 µM [7]: 6.04
11 | OB(O)c1cccc(-n2cc(-c3cccs3)nn2)c1 | 710 nM | 20% | 31.8 mm | > 80% | > 80% | 
12 | OB(O)c1ccc(Cn2cc(-c3ccsc3)nn2)cc1 | 219 nM | 53% | 27.6 mm | > 80% | > 80% | 
13 | OB(O)c1cc(Cn2cc(-c3ccsc3)nn2)ccc1F | 240 nM | 53% | 29.9 mm |  |  | MIC [1]: ≤ 0.06 µg/mL; MIC [5]: > 64 µg/mL; MIC [6]: ≤ 0.06 µg/mL; pKa at 100 µM [7]: 10; MIC [8]: ≤ 0.06 µg/mL; MIC [9]: ≤ 0.06 µg/mL
14 | OB(O)c1cccc(Cn2cc(-c3cccs3)nn2)c1 | 67 nM | 85% | 33.7 mm | > 80% | > 80% | MIC [1]: ≤ 0.06 µg/mL; MIC [5]: > 64 µg/mL; MIC [6]: ≤ 0.06 µg/mL; MIC [8]: ≤ 0.06 µg/mL
15 | O=S(=O)(NCB(O)O)c1ccc(-c2nnn[nH]2)cc1C(F)(F)F |  |  |  |  |  | Ki [12]: 0.05 nM
16 | OB(O)c1cccc(Cn2cc(-c3ccsc3)nn2)c1 | 32 nM | 92% | 32 mm |  |  | MIC [1]: ≤ 0.06 µg/mL; MIC [5]: > 64 µg/mL; MIC [6]: ≤ 0.06 µg/mL; MIC [8]: ≤ 0.06 µg/mL
17 | O=C(Nc1cccc(B(O)O)c1)c1cc2ccccc2s1 |  | 8.6% | 28.4 mm | > 80% | > 80% | 
18 | COc1ccc(-c2cn(Cc3ccc(B(O)O)cc3)nn2)cc1 | 227 nM | 59% | 22.6 mm |  |  | 
19 | O=[N+]([O-])c1cc(NCc2ccccc2)cc(B(O)O)c1 |  |  | 20.9 mm |  |  | 
20 | O=[N+]([O-])c1cc(B(O)O)c(F)cc1F |  |  | 29.3 mm |  |  | pKa at 100 µM [7]: 5.98
21 | OB(O)c1cccc(-n2cc(-c3ccccc3)nn2)c1 |  | 18% | 26.2 mm |  |  | 
22 | CC(C)(C)c1cn(Cc2cccc(B(O)O)c2)nn1 | 280 nM | 50% | 33.5 mm |  |  | MIC [5]: > 64 µg/mL; MIC [6]: 0.5 µg/mL (≈ 1.93 µM); MIC [9]: 0.12 µg/mL (≈ 0.463 µM)
23 | OB(O)c1cccc(-n2cc(C3CC3)nn2)c1 | 440 nM | 47% | 31.5 mm | > 80% | > 80% | 
24 | OB(O)c1cc(-n2cc(-c3ccsc3)nn2)ccc1F | 800 nM | 35% | 39.8 mm |  |  | MIC [1]: 0.12 µg/mL (≈ 0.415 µM); MIC [5]: > 64 µg/mL; MIC [6]: ≤ 0.06 µg/mL; pKa at 100 µM [7]: 7.61; MIC [8]: 1 µg/mL (≈ 3.46 µM); MIC [9]: ≤ 0.06 µg/mL
25 | CCC1CC(=O)CCN1c1ccccc1B(O)O (centres undefined) |  |  | 18.7 mm |  |  | 
26 | OB(O)c1cccc(Cn2cc(-c3ccccn3)nn2)c1 |  | 61% | 25.9 mm |  |  | 

Row | Compound | Ki [2] | inhibition [3] | inhibition zone (IZ) [4] | viability at 24 h [10] | viability at 24 h [11] | further results
27 | OB(O)c1ccc(Cn2cc(-c3ccccn3)nn2)cc1 |  | 47% | 27.4 mm | > 80% | > 80% | 
28 | CC(C)(C)c1cn(-c2cccc(B(O)O)c2)nn1 | 660 nM | 14% | 32.7 mm |  |  | 
29 | OB(O)c1ccc(Cn2cc(-c3ccccc3)nn2)cc1 | 323 nM | 55% | 25.5 mm | > 80% | > 80% | 
30 | Nc1cc(B(O)O)cc([N+](=O)[O-])c1 |  |  | 26.9 mm |  |  | 
31 | [N-]=[N+]=NCc1cccc(B(O)O)c1 | 830 nM | 30% | 30 mm | > 80% | > 80% | MIC [1]: ≤ 0.06 µg/mL; MIC [5]: > 64 µg/mL; MIC [8]: 0.12 µg/mL (≈ 0.678 µM)
32 | [N-]=[N+]=Nc1cccc(B(O)O)c1 | 450 nM | 34% | 31.3 mm |  |  | MIC [1]: ≤ 0.06 µg/mL; MIC [13]: 1 µg/mL; MIC [5]: > 64 µg/mL; pKa at 100 µM [7]: 8.27; MIC [8]: 0.25 µg/mL (≈ 1.53 µM); MIC [9]: ≤ 0.06 µg/mL
33 | O=C(Nc1cccc(B(O)O)c1)c1ccc2sccc2c1 |  | 10.2% | 26.1 mm |  |  | 
34 | OB(O)c1ccc(Cn2cc(-c3cccnc3)nn2)cc1 |  | 59% | 23.7 mm |  |  | 
35 | Cc1ccc(F)c(B(O)O)c1 |  |  | 29.6 mm |  |  | 
36 | COc1ccc(B(O)O)c(-n2cccn2)c1 |  |  | 21.7 mm |  |  | 
37 | OB(O)c1cccc(-c2ccccc2)c1 |  |  | 29.7 mm |  |  | 
38 | OB(O)c1cccc(Cn2cc(Cc3ccccc3)nn2)c1 |  | 48% | 23.6 mm |  |  | 
39 | O=C(Nc1cccc(B(O)O)c1)c1ccsc1 | 870 nM | 28% | 29 mm | > 80% | > 80% | MIC [1]: 0.12 µg/mL (≈ 0.486 µM); MIC [5]: > 64 µg/mL; MIC [6]: 2 µg/mL (≈ 8.09 µM); MIC [8]: 4 µg/mL (≈ 16.2 µM); MIC [9]: 0.12 µg/mL (≈ 0.486 µM)
40 | OB(O)c1ccc(Cn2cc(-c3cccs3)nn2)cc1 | 275 nM | 45% | 27.5 mm |  |  | 
41 | OB(O)c1cccc(-n2cc(-c3ccsc3)nn2)c1 | 38 nM | 75% | 29.9 mm | > 80% | > 80% | MIC [1]: 0.25 µg/mL (≈ 0.922 µM); MIC [5]: > 64 µg/mL; MIC [6]: 0.25 µg/mL (≈ 0.922 µM); pKa at 100 µM [7]: 8.31; MIC [8]: 1 µg/mL (≈ 3.69 µM); MIC [9]: 0.12 µg/mL (≈ 0.443 µM)
42 | CCOC(=O)c1cn(-c2cccc(B(O)O)c2)nn1 |  | 25% | 30 mm | > 80% | > 80% | MIC [5]: > 64 µg/mL; MIC [6]: 2 µg/mL (≈ 7.66 µM); MIC [9]: 1 µg/mL (≈ 3.83 µM)
43 | COc1ccc(-c2cn(-c3cccc(B(O)O)c3)nn2)cc1 |  | 5.9% | 30.1 mm |  |  | 
44 | O=C(Nc1cccc(B(O)O)c1)c1ccccc1 |  | 40% | 25.2 mm | > 80% | > 80% | 
45 | O=C(O)c1cn(-c2cccc(B(O)O)c2)nn1 |  | 0.3% | 32.9 mm | > 80% | > 80% | 
46 | OB(O)c1ccc(-c2ccccc2)cc1 [BIPHENYLBORONIC ACID] |  |  | 32.2 mm |  |  | 
47 | O=C(O)c1cn(Cc2cccc(B(O)O)c2)nn1 | 1020 nM | 10% | 21.4 mm | > 80% | > 80% | MIC [1]: 2 µg/mL (≈ 8.1 µM); MIC [5]: > 64 µg/mL; MIC [6]: 2 µg/mL (≈ 8.1 µM); MIC [8]: 4 µg/mL (≈ 16.2 µM); MIC [9]: 0.12 µg/mL (≈ 0.486 µM)
48 | CCOC(=O)c1cn(Cc2cccc(B(O)O)c2)nn1 | 900 nM | 7% | 31.8 mm |  |  | 
49 | CCC(=O)Nc1cccc(B(O)O)c1 |  | 16% | 25.2 mm | > 80% | > 80% | 
50 | [N-]=[N+]=NCc1ccc(B(O)O)cc1 | 493 nM |  |  | > 80% | > 80% | 
51 | [N-]=[N+]=NCc1ccc(F)c(B(O)O)c1 | 410 nM | 40% | 29 mm |  |  | MIC [1]: ≤ 0.06 µg/mL; MIC [5]: > 64 µg/mL; MIC [6]: ≤ 0.06 µg/mL; pKa at 100 µM [7]: 7.22; MIC [8]: 0.5 µg/mL (≈ 2.56 µM); MIC [9]: ≤ 0.06 µg/mL
